Test results: ChEMBL document CHEMBL4028897 (J Med Chem, 2017)
The source made the active and inactive calls. The rule behind the calls is not given here.

How the values were obtained:
D(3) dopamine receptor [1] = target: T1, D(3) dopamine receptor (Homo sapiens, UniProt P35462); test: Displacement of [125I]ABN from human dopamine D3 receptor expressed in HEK293 cell membranes after 60 mins by scintillation counting method
D(2) dopamine receptor = D(2) dopamine receptor (Homo sapiens, UniProt P14416); test: Displacement of [125I]ABN from human dopamine D2 long receptor expressed in HEK293 cell membranes after 60 mins by scintillation counting method
In short: (§1)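 Nonspecific binding defined with 20 μM (+)-butaclamol. Inhibitor spanned 5 log units, two concentrations per decade, in triplicate. Stopped with ice-cold Tris/NaCl wash and glass-fiber filtration.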

Homo sapiens = organism: Homo sapiens; test: Selectivity ratio of Ki for human dopamine D2 long receptor to Ki for human dopamine D3 receptor; in short: as §1
[2] = target: T2, 5-hydroxytryptamine receptor 1A (Homo sapiens, UniProt P08908); test: Displacement of [3H]8-OH-DPAT from human 5-HT1A receptor expressed in CHO-K1 cell membranes after 60 mins by scintillation counting method
T2 sequence (P08908 whole entry): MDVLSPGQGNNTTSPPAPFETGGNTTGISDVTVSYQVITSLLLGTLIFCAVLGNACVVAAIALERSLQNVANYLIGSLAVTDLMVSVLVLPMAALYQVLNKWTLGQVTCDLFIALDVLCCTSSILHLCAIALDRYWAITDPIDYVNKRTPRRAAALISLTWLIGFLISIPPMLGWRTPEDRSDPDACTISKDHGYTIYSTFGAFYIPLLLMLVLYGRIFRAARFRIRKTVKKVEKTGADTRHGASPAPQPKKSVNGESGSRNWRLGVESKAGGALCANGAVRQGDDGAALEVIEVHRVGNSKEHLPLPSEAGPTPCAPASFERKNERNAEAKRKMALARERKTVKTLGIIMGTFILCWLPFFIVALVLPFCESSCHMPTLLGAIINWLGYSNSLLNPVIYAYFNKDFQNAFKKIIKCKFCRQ
In short: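 CHO-K1 membranes expressing human 5-HT1AR in 50 mM Tris-HCl, 10 mM MgSO4, 0.5 mM EDTA, 0.1% ascorbic acid, pH 7.4. […] Nonspecific binding with 10 μM metergoline. Competitor over 5 log units, two per decade, in triplicate. Ice-cold 10 mM Tris-HCl (pH 7.4) wash, glass-fiber filtration.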

[3] = target: 5-hydroxytryptamine receptor 2A (Homo sapiens) (UniProt P28223); test: Binding affinity to 5-HT2A receptor (unknown origin)
[4] = target: T3, 5-hydroxytryptamine receptor 2C (Homo sapiens) (UniProt P28335); test: Binding affinity to 5-HT2C receptor (unknown origin)
T3 sequence (whole entry): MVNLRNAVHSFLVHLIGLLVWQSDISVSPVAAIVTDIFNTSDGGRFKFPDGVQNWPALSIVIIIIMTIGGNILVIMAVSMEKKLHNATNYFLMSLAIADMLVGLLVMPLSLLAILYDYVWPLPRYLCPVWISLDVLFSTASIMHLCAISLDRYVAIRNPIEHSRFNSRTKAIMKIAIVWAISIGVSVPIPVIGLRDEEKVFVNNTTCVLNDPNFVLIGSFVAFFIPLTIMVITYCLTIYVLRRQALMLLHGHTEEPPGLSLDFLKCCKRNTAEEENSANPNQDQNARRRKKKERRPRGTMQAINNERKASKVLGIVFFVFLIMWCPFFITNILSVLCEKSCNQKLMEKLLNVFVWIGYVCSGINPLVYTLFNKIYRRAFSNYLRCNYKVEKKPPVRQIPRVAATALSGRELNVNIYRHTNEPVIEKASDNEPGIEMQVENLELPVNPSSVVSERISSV

D(3) dopamine receptor [5] = target: T1, D(3) dopamine receptor; test: Agonist activity at human ProLink-tagged dopamine D3 receptor expressed in human U2OS cells assessed as induction of EA-tagged beta-arrestin binding at 10 times Ki after 90 mins by chemoluminescence assay; format: cell-based
D(3) dopamine receptor [6] = target: T1, D(3) dopamine receptor; test: Agonist activity at human dopamine D3 receptor expressed in human U2OS cells assessed as inhibition of forskolin-dependent stimulation of adenylyl cyclase at 10 times Ki; format: functional, cell-based
D(3) dopamine receptor [7] = target: T1, D(3) dopamine receptor; test: Partial agonist activity at human dopamine D3 receptor expressed in human U2OS cells assessed as inhibition of forskolin-dependent stimulation of adenylyl cyclase at 10 times Ki; format: functional, cell-based

5-hydroxytryptamine receptor 2A (Homo sapiens), sequence (P28223 whole entry): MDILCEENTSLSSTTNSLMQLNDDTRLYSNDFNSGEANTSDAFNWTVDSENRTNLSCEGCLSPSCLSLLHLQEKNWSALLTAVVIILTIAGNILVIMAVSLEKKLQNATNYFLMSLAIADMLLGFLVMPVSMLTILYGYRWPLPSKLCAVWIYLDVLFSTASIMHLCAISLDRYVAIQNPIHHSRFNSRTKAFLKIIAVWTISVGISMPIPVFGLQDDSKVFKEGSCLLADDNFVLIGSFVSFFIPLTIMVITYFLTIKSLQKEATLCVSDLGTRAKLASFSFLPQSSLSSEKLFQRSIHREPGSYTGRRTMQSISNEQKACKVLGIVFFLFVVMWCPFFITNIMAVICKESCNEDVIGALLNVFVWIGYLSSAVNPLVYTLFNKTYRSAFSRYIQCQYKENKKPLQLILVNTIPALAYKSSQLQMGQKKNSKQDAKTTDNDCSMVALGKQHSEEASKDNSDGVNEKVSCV
D(2) dopamine receptor, sequence (P14416 whole entry): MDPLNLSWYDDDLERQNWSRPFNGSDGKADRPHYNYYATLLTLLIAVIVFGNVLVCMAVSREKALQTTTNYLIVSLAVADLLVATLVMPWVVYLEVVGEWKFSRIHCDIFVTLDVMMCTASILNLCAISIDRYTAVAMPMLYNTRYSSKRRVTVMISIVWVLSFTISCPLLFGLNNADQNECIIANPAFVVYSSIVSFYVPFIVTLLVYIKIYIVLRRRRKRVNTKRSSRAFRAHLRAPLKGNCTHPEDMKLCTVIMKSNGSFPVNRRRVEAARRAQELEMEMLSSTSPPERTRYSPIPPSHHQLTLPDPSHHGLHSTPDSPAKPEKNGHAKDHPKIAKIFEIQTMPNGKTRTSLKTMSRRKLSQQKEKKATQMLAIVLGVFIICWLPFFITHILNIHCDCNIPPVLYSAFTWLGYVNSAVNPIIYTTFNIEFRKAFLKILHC
T1 sequence (P35462 whole entry): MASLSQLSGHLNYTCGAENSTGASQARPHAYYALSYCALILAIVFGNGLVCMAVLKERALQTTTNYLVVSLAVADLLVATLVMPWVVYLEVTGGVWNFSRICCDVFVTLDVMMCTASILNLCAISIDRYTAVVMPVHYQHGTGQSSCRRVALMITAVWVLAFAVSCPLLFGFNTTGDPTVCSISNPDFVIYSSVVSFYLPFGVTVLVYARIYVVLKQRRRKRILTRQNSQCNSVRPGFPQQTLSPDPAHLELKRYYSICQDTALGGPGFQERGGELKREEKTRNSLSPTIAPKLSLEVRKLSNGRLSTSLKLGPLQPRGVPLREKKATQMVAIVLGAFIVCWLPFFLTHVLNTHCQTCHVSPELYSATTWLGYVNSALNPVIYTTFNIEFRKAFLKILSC

SMILES | Ki (D(3) dopamine receptor [1]) [µM] | Ki (D(2) dopamine receptor) [µM] | Ratio Ki (Homo sapiens) | Ki [2] [µM] | Activity [3] | Activity [4] | Activity (D(3) dopamine receptor [5]) | Activity (D(3) dopamine receptor [6]) | Activity (D(3) dopamine receptor [7])
COc1ccccc1N1CC2(CN(CCCSc3nnc(-c4ccccc4)n3C)C2)C1 | 0.833 | 21.2 | 25.5 | – | – | – | – | – | –
Cn1c(SCCCN2CCC3(CC2)CCN(c2cccc(C#N)c2)CC3)nnc1-c1ccccc1 | 0.438 | 57.1 | 130 | – | – | – | – | – | –
Cn1c(SCCCN2CCC3(CC2)CCN(c2ccccn2)CC3)nnc1-c1ccccc1 | 0.871 | 83.7 | 96.1 | – | – | – | – | – | –
COc1ccccc1N1CCC2(CCN(CCCSc3nnc(-c4ccccc4)n3C)CC2)C1 | 0.0196 | 6.17 | – | 0.724 | Active | Active | inactive | inactive | –
COc1ccccc1N1CCC2(CCN(CCCSc3nnc(-c4ccccc4)n3C)CC2)CC1 | 0.012 | 10.9 | – | 0.931 | Active | Active | – | – | Active
COc1ccccc1N1CCC12CCN(CCCSc1nnc(-c3ccccc3)n1C)CC2 | 0.169 | 29.3 | 173 | – | – | – | – | – | –
Cn1c(SCCCN2CCC3(CC2)CCN(c2ccc(F)cc2)CC3)nnc1-c1ccccc1 | 0.0256 | 9.79 | 383 | 0.587 | Active | Active | inactive | inactive | –
COc1ccc(N2CCC3(CCN(CCCSc4nnc(-c5ccccc5)n4C)CC3)CC2)cc1 | 0.0977 | 105 | 1070 | – | – | – | – | – | –
COc1ccccc1N1CCC2(CCN(CCCSc3nnc(-c4ccccc4)n3C)C2)C1 (racemic) | 0.0242 | 6.37 | 264 | – | – | – | inactive | inactive | –
Cn1c(SCCCN2CCC3(CC2)CCN(c2cccc(Cl)c2Cl)CC3)nnc1-c1ccccc1 | 0.0824 | 7.5 | 91 | – | – | – | – | – | –
COc1ccccc1N1CCN(CCCSc2nnc(-c3ccccc3)n2C)CC1 | 0.0065 | 0.26 | – | 0.00022 | – | – | – | – | –
COc1ccccc1N1CCC2(CN(CCCSc3nnc(-c4ccccc4)n3C)C2)C1 | 0.192 | 60.2 | 313 | – | – | – | – | – | –
COc1ccccc1N1CCC12CN(CCCSc1nnc(-c3ccccc3)n1C)C2 | 4.79 | 115 | 24 | – | – | – | – | – | –
Cn1c(SCCCN2CC3(CCN3c3ccc(F)cc3)C2)nnc1-c1ccccc1 | 18.2 | > 110 | > 6 | – | – | – | – | – | –
COc1ccccc1N1CC2(CCN(CCCSc3nnc(-c4ccccc4)n3C)CC2)C1 | 0.235 | 37.6 | 160 | – | – | – | – | – | –
